Screening data deposited in PubChem BioAssay by Sanford-Burnham Center for Chemical Genomics.
UPR XBP1 act – activators of adaptive XBP1 UPR arm, primary screen, cell-based, CHO-XBP1 luciferase reporter, luminescence, uHTS; IRE1-XBP1 UPR activation; percent of tunicamycin response, DMSO as zero; activation, % at 20 µM; hit rate 0.33% among 330,000;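 active = versus positive control, 20 µM dose yields 30% or more activation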;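 note: 100% = tunicamycin at 10 µg/mL and 0% = DMSO only wells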
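incubation = overnight seeding at 37 °C, 6 h compound treatment at 37 °C | assay system = CHO-XBP1 cells stably carrying IRE1-XBP1-driven luciferase reporter | input = 1000 cells per well | detection = luciferase luminescence | dosing = single point, 20 µM final compound, 1% DMSO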
Jurkat NFkB inh – inhibitors of induced NF-kB luciferase reporter, primary screen, TCR NF-kB activation inhibitor project, cell-based, luminescence, uHTS; Jurkat, PMA/ionomycin-induced NF-kB luciferase reporter; inhibition, % at 4 µM; hit rate 0.53% among 330,000; AID 435003, 2010; in the data active = inhibition above about 50%
CRFR2-BP antag – antagonists of CRF-BP/CRF-R2 complex, primary screen, cell-based, HEK293, calcium dye fluorescence, uHTS. AID 588475, 2011. CRF-induced calcium fluorescence. hit rate 0.59% among 350,000. inhibition, % at 11.8 µM;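 active = inhibition of the ligand-induced calcium signal above about 50% at the single tested concentration, limit read from the data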
697 NFkB inh – inhibitors of PMA/ionomycin-induced NF-kB reporter, 697 cells, primary screen, B-cell NF-kB inhibitor project, cell-based, luminescence, uHTS. 697 B-cell NF-kB luciferase reporter, 16 h. hit rate 0.33% among 330,000. AID 435022, 2010. inhibition, % at 4 µM; in the data active = inhibition above about 35%
CHOP UPR activ – activators of apoptotic CHOP UPR arm, primary screen, cell-based, CHO-CHOP luciferase reporter, luminescence, uHTS; hit rate 0.34% among 330,000; activation, % at 10 µM; UPR activation; percent of tunicamycin response over DMSO baseline;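 active = at 10 µM dose, activation of 40% or more, normalized to positive control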;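 note: 100% = tunicamycin at 10 µg/mL and 0% = DMSO alone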
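System: CHO CHOP reporter cells. Amount: 500 cells per well. Buffer or medium: F12 medium, 10% FBS. Compound dosing: one dose, 10 µM in 0.5% DMSO. Incubation: 6 h compound exposure at 37 °C after overnight seeding. Technique: Steady-Glo luciferase luminescence. Benchmarks: tunicamycin and DMSO controls.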
Jurkat NFkB conf – PMA/ionomycin-induced NF-kB reporter inhibitors, Jurkat retest, confirmation, T-cell NF-kB inhibitor project, cell-based, luminescence, single concentration. inhibition, % at 4 µM. shares compounds with Jurkat NFkB inh. hit rate 27% among 2,700. AID 435020, 2010. Jurkat NF-kB luciferase, 16 h;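 active = inhibition reaching about 45% at 4 µM in either replicate, limit read from the data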;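 note: plate controls were PMA/ionomycin stimulated DMSO wells for no effect and unstimulated DMSO wells for full effect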
* marks the source's active call; other numbers are inactive results; · = no result shown. In the library only some 1.8% were active in any assay of this set; here they are far more common.

SMILES	UPR XBP1 act	Jurkat NFkB inh	CRFR2-BP antag	697 NFkB inh	CHOP UPR activ	Jurkat NFkB conf
O=C(Cn1nnc2ccccc21)N1CCCCC1	0.1	-3.1	3.5	3.7	4.3	·
COc1ccc(C)c2sc(N(CCN(C)C)C(=O)/C=C/c3cccs3)nc12	-2.5	-16.1	1.7	-2.0	4.6	·
CCn1c(SCC(=O)N2CCCCCC2)nc2c([nH]c3ccccc32)c1=O	-1.1	-5.6	-4.3	-13.1	-1.2	·
CCOC(=O)COc1cccc2c(=O)n(CC(=O)NCc3ccc(F)cc3)ccc12	9.1	72.0*	-15.0	-14.4	0.2	53.1*
CCc1ccc(NC(=S)N2CCN(S(=O)(=O)c3ccccc3)CC2)cc1	-2.1	0.1	-3.7	-19.6	-0.9	·
CC(=O)Nc1ccc(NC(=O)N(c2ccccc2)c2ccccc2)cc1	-8.1	3.3	16.5	3.4	1.0	·
COc1ccc(OCC(=O)Nc2c(C)ccc3nsnc23)cc1	-4.1	-2.2	-13.7	-15.5	0.6	·
O=C(NCC(c1ccco1)N1CCN(c2ccccc2)CC1)C(=O)NC1CC1 (centres undefined)	-3.1	3.3	4.5	-22.8	-1.4	·
COc1ccc(N=C2SCC(c3ccc([N+](=O)[O-])cc3)=NN2CCO)cc1	4.1	19.6	26.1	-51.9	0.7	·
Cc1c(O)ccc(C(=O)CN2CCN(c3ccccc3F)CC2)c1O	5.6	14.0	-6.4	-6.9	-0.7	·
COc1cc(Br)cc(/C=C/c2ccc3cccc(O)c3n2)c1OC	5.4	-4.2	2.4	-6.5	0.8	·
C=CCNc1nc(-c2ccc([N+](=O)[O-])cc2)cs1	3.1	-112.4	18.1	-174.0	4.0	·
COc1ccccc1NC(=O)c1oc2ccccc2c1NC(=O)c1cc(OC)c(OC)c(OC)c1	23.0	63.6*	-4.0	-20.2	0.5	12.8
CCOc1ccc(-c2nnc(-c3cccs3)o2)cc1OCC	14.6	-68.4	15.2	-57.9	4.2	·
Cn1cc(/C=N/n2cnc3scc(-c4ccc(Cl)cc4)c3c2=O)c2ccccc21	7.3	61.6*	-4.9	19.4	1.4	50.0*
CC(=C/c1ccccc1)/C=N/NC(=O)c1cccs1	-2.6	-171.1	-7.7	-206.3	3.8	-102.2
Cc1cc(C(=O)O)cc(S(=O)(=O)Nc2c(C)nn(C)c2C)c1C	-1.4	13.6	-0.2	6.0	-0.3	·
CN(C(=O)CSc1ncnc2sccc12)C1CCCCC1	2.1	-70.6	-0.5	-79.9	4.2	·
O=C(COC(=O)c1cc(S(=O)(=O)N2CCCC2)ccc1O)Nc1ccc(F)cc1F	-2.6	70.3*	-1.7	18.1	2.6	25.4
CC(=O)NC(Cc1cccc(F)c1)C(=O)NC1CCN(C(=O)c2cccc(C)c2)CC1 (centres undefined)	-0.6	-2.5	8.5	10.1	0.9	·
Cc1ccc(NC(=O)c2cc3ccccc3oc2=O)cc1S(=O)(=O)N(C)C	-9.8	55.7*	-2.6	-48.4	-8.3	90.7*
COc1ccc(NC(=O)CNc2cc(C)ccc2C)cc1S(=O)(=O)N1CCOCC1	-2.0	10.2	6.4	12.6	2.3	·
COc1ccc(C2SCC(=O)N2CCc2ccc(OC)c(OC)c2)cc1 (centres undefined)	2.0	65.2*	5.7	-28.0	-0.8	38.6
CCCCCCCCCCCCCCCC[n+]1ccc(/C=N/O)cc1	7.6	79.6*	18.1	8.9	24.4	54.3*
O=C(NC(=S)Nc1cccnc1)c1cccs1	-2.6	-17.5	-2.2	-0.3	0.1	·
SMILES	UPR XBP1 act	Jurkat NFkB inh	CRFR2-BP antag	697 NFkB inh	CHOP UPR activ	Jurkat NFkB conf
CCCc1c(C(=O)Nc2ccc(F)cc2C)cnn1-c1ccccc1	-1.9	-5.7	11.1	-6.0	0.1	·
O=C(Nc1ccc(S(=O)(=O)N2CCOCC2)cc1)c1ccc(CN2CCc3ccccc3C2)cc1	-4.6	76.6*	-13.2	30.5	4.9	74.2*
COc1ccc(C=C2c3ccccc3C(=O)c3ccccc32)c(OC)c1	19.8	65.7*	·	13.5	4.3	61.1*
CC(C)[C@H](N)C(=O)N[C@H]1CCC2C3CC=C4C[C@@H](O)CC[C@]4(C)C3CC[C@@]21C (some centres undefined)	·	·	-15.8	·	·	·
CN(C)c1cccc(C(=O)NN2C(=O)NC3(CCCCC3)C2=O)c1	1.5	-13.3	3.3	-29.2	-1.1	·
Cc1cc(=O)n2[nH]c(C)c(-c3ccccc3)c2n1	-1.6	1.4	-38.9	6.0	-0.6	·
COc1ccc(NC(=O)COc2cc(C)cc(C)c2)cc1S(=O)(=O)N1CCCCC1	-5.5	56.6*	-1.4	-54.3	-1.4	23.2
O=[N+]([O-])c1ccc(CN2CCN(c3ccc([N+](=O)[O-])cc3)CC2)cc1	3.8	60.2*	14.8	-14.7	0.5	21.2
Cc1cc(C)c(C2=CC(=O)C[C@H](c3ccc4c(c3)OCO4)C2)c(C)c1	3.2	8.6	-11.2	-2.0	1.4	·
Clc1ccc(Cn2ncc3c(NCc4ccccc4)ncnc32)cc1	0.0	56.4*	-30.4	-27.7	1.5	33.7
CCOc1ccccc1NC(=O)CN(c1ccc(OC)cc1)S(=O)(=O)c1c(C)noc1C	9.3	65.1*	-48.9	-43.8	-1.2	44.4
Cc1ccc(-c2nc(CS(=O)(=O)CC(=O)NCCCN(Cc3ccccc3)C(C)C)c(C)o2)cc1	-3.7	9.9	-7.6	-17.7	-2.2	·
C[C@@H]1CN([C@@H](C)CO)C(=O)c2cc(NC(=O)C3CCCCC3)ccc2O[C@@H](C)CCCCO[C@@H]1CN(C)Cc1ccncc1	·	·	-7.5	·	·	·
CCN(CC)c1ccc(NC(=O)CSc2nc(C3CC3)nc3ccccc23)cc1C	-0.4	59.0*	1.2	-16.0	0.1	9.8
COc1ccc(N(CC(=O)NC2CCS(=O)(=O)C2)S(=O)(=O)c2ccc(Cl)c(Cl)c2)cc1 (centres undefined)	-0.8	6.4	4.7	4.1	-0.6	·
COc1ccc(C2(c3ccc(OC)cc3)NC(=O)N(CC(=O)N(C)C)C2=O)cc1	-4.4	-14.8	-11.6	8.4	-1.8	·
Cc1ccc(CNC(=O)Cc2ccc(-c3ccccc3)cc2)cc1	1.8	63.5*	-0.6	21.1	-0.9	17.4
COc1cccc(/C=C/c2ccc3cccc(O)c3n2)c1OC	5.0	-46.3	0.5	-153.0	26.3	·
Cc1cc(C(=O)COc2cccnc2[N+](=O)[O-])c(C)n1-c1ccccc1	-4.7	64.7*	11.3	-6.6	-10.1	18.4
CC(C)CCNC(=O)c1ccc(-c2ccccc2)cc1	-1.2	-56.2	·	-52.9	7.5	·
Cc1csc(NC(=O)c2ccc3nc[nH]c3c2)n1	-10.8	-136.9	10.0	-129.3	-0.5	·
Cc1ccc(S(=O)(=O)NCc2ccncc2)c(C)c1C	-3.5	62.5*	-7.8	30.6	7.4	67.9*
Cc1ccc(S(=O)(=O)N2CC3(O)CN(C(=O)OC(C)C)N(C(=O)OC(C)C)CC3(OC(=O)NCc3ccccc3)C2)cc1 (centres undefined)	·	·	7.8	·	·	·
